# Source: PMC4811700 (European journal of medicinal chemistry, 2016)
# Legend:
# Mcl-1 = Mcl-1 (Homo sapiens, UniProt Q07820); experiment: Fluorescence polarization competition assay; format: binding; details: for change in experimental free energy of binding to Mcl-1: relative to the preceding compound in the series 3b, 3a, 3bi, 3bl; for binding affinity to Mcl-1 in vitro: data not shown
# Mcl-1^172-327 = Mcl-1^172-327 (Homo sapiens, UniProt Q07820); experiment: NMR 1H,15N-HSQC with 15N-labeled Mcl-1; format: binding; details: 131 μM 15N-labeled Mcl-1, 182 μM compound
# How it was run: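 2D 1H,15N-fast HSQC collected at 25 °C, 800 MHz, with and without compound. Buffer: 20 mM HEPES pH 6.8, 50 mM NaCl, 3 mM DTT, 20% D2O, 5% d6-DMSO. Backbone amide shift changes monitored.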
# Chain of Mcl-1 (Q07820 172-327): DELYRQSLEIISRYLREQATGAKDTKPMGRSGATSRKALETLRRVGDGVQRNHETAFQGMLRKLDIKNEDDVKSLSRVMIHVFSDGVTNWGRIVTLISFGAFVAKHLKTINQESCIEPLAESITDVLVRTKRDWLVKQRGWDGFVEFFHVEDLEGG
# Chain of Mcl-1^172-327 (Q07820 172-327): as above
compound,measurement,setting,value
"O=C(O)c1cc(S(=O)(=O)Nc2ccc(Br)cc2)c2ccccc2c1O [Compound 3a, 4-(N-(4-bromophenyl)sulfamoyl)-1-hydroxy-2-naphthoic acid]",change in experimental free energy of binding to Mcl-1,Mcl-1,-2.1 kcal/mol
"CC(C)CN(c1ccc(OC(C)C)cc1)S(=O)(=O)c1cc(C(=O)O)c(O)c2ccccc12 [Compound 3ba, 1-Hydroxy-4-(N-isobutyl-N-(4-isopropoxyphenyl)sulfamoyl)-2-naphthoic acid]",interaction with Mcl-1 by HSQC chemical shift perturbation,Mcl-1^172-327,direct interaction
"Cc1cc(Oc2ccc(NS(=O)(=O)c3cc(C(=O)O)c(O)c4ccccc34)cc2)cc(C)c1Cl [Compound 3bi, 4-(N-(4-(4-Chloro-3,5-dimethylphenoxy)phenyl)sulfamoyl)-1-hydroxy-2-naphthoic acid]",change in experimental free energy of binding to Mcl-1,Mcl-1,-1.9 kcal/mol
"Cc1cc(Oc2ccc(N(Cc3ccccc3)S(=O)(=O)c3cc(C(=O)O)c(O)c4ccccc34)cc2)cc(C)c1Cl [Compound 3bl, 4-(N-Benzyl-N-(4-(4-chloro-3,5-dimethylphenoxy)phenyl)sulfamoyl)-1-hydroxy-2-naphthoic acid]",change in experimental free energy of binding to Mcl-1,Mcl-1,-0.8 kcal/mol
"O=C(O)c1cc(S(=O)(=O)NCC2CCCCC2)c2ccccc2c1O [Compound 3g, 4-(N-(Cyclohexylmethyl)sulfamoyl)-1-hydroxy-2-naphthoic acid]",fold improvement in Mcl-1 inhibitory activity,Mcl-1; relative to unsubstituted benzylic amine derivative 3c,8 fold
"COc1c(C(=O)O)cc(S(=O)(=O)N(CC(C)C)c2ccc(Br)cc2)c2ccccc12 [Compound 12, 4-(N-(4-Bromophenyl)-N-isobutylsulfamoyl)-1-methoxy-2-naphthoic acid]",fold reduction in Mcl-1 activity,"Mcl-1; methylation of hydroxyl group, relative to 3ca",~40 fold
"COC(=O)c1cc(S(=O)(=O)N(CC(C)C)c2ccc(OC(C)C)cc2)c2ccccc2c1O [Compound 13, Methyl 1-hydroxy-4-(N-isobutyl-N-(4-isopropoxyphenyl)sulfamoyl)-2-naphthoate]",binding affinity to Mcl-1 in vitro,Mcl-1,no binding affinity
"CC(=O)OCOC(=O)c1cc(S(=O)(=O)N(CC(C)C)c2ccc(OC(C)C)cc2)c2ccccc2c1O [Compound 14, Acetoxymethyl 1-hydroxy-4-(N-isobutyl-N-(4-isopropoxyphenyl)sulfamoyl)-2-naphthoate]",binding affinity to Mcl-1 in vitro,Mcl-1,no binding affinity
